Assay [1] has as its system Mus musculus. The experiment in a line: In vivo analgesic activity was measured by using Antiphenyl quinone Writhing(PQW) test after subcutaneous administration. Format: functional. The note with it: sc. An outline of the steps:
(§1)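 Fasted male CFI mice, 18–23 g, given coded doses of test compound, then phenylquinone 1.25 mg/kg ip 5 min before the designated test time. Analgesia is scored as complete blockade of writhing over a 10-min observation period starting at test time.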

Assay [2] concerns Mus musculus. The experiment in a line: Narcotic antagonism was measured by using Anti-Straub tail (AST) test after subcutaneous administration. Format: functional. The note with it: sc. An outline of the steps: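 Fasted male CFI mice, 18–23 g, given coded doses of test compound, then desonitazene 0.08 mg/kg ip 5 min before the designated test time. Antagonism is scored as complete blockade of the Straub tail response over a 5-min observation period starting at test time.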

Assay [3] concerns the target Mu-type opioid receptor (Cavia porcellus, UniProt P97266). Description: […]. Type of assay: organism-based. An outline of the steps:
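Brain membranes come from male Hartley guinea pigs, 250–300 g. Values are the mean of three experiments, each done in duplicate.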

Assay [4] addresses Kappa-type opioid receptor (Cavia porcellus, UniProt P41144). The experiment in a line: biochemical. Format: organism-based.
Assay [5] concerns Mus musculus. The experiment in a line: In vivo analgesic activity was measured by using Antiphenyl quinone Writhing(PQW) test after subcutaneous administration; Inactive. Type of assay: functional. The following applies: sc. An outline of the steps:
as §1

The species named for assay [6] is Cavia porcellus. The experiment in a line: Ke value was measured as concentration of antagonist/ (IC50 ratio - 1). Format: functional. An outline of the steps:
(§2)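 Ileum strips in the electrically stimulated guinea pig ileum set-up, 37 °C Krebs-Tris. […] IC50 ratio is IC50 with antagonist divided by control IC50 in the same preparation. Ke = [antagonist]/(IC50 ratio – 1).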

The species named for assay [7] is Cavia porcellus. Description: Opioid agonistic activity was measured by using Guinea pig ileum bioassay. Type of assay: functional. The procedure, abridged:
(§3)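 Longitudinal muscle strips from male Hartley guinea pig ileum (250–400 g) in Krebs-Tris at 37 °C, oxygenated. Stimulated electrically at 0.1 Hz, 0.8 ms, supramaximal voltage, under 1 g resting tension. Contractions recorded isometrically after 90 min equilibration, with cumulative dose–response curves for inhibition. Partial agonist response is taken at 1 μM.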

A short description of assay [8]: Ratio between IC50 of the agonist in presence of naloxone and IC50 of the control. Type of assay: functional. An outline of the steps:
as §2

The species named for assay [9] is Cavia porcellus. Description: Partial agonist potency at 1 uM was measured using Guinea pig ileum preparation. Type of assay: functional. The procedure, abridged: as §3
For assay [10], the species on record is Cavia porcellus. Description: Ke value was measured as antagonist/ (IC50 ratio - 1). Format: functional. An outline of the steps: as §2
Assay [11] has as its target Kappa-type opioid receptor (Cavia porcellus) (UniProt P41144). The experiment in a line: (§4) Opioid antagonistic activity was measured against kappa receptor in guinea pig ileal preparation using US-50488 as agonist. Format: functional. An outline of the steps:
(§5)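 Electrically stimulated guinea pig ileum longitudinal muscle strips. After control agonist curves and washout, the test antagonist is applied at 3 nM for 30 min. […] Ke = [antagonist]/(IC50 ratio – 1).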

Assay [12] has as its target Mu-type opioid receptor (Cavia porcellus) (UniProt P97266). The experiment in a line: (§6) Opioid antagonistic activity was measured against mu receptor in guinea pig ileal preparation using morphine as agonist. Format: functional. The procedure, abridged:
as §5

Assay [13] is described as follows: as §6. Type of assay: functional. The procedure, abridged: as §5
Assay [14] in a line: as §4. Type of assay: functional. An outline of the steps: as §5

Experimental findings from ChEMBL document CHEMBL1127466, “Synthesis and opioid activity of 7-oxygenated 2,3,4,4a,5,6,7,7a-octahydro-1H-benzofuro[3,2-e]isoquinolin-9-ols” (J Med Chem, 1994) are described below.

Chain of Mu-type opioid receptor (P97266 whole entry): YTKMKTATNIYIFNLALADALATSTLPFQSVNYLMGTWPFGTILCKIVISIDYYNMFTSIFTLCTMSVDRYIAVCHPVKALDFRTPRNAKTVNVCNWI
Chain of Kappa-type opioid receptor (P41144 whole entry): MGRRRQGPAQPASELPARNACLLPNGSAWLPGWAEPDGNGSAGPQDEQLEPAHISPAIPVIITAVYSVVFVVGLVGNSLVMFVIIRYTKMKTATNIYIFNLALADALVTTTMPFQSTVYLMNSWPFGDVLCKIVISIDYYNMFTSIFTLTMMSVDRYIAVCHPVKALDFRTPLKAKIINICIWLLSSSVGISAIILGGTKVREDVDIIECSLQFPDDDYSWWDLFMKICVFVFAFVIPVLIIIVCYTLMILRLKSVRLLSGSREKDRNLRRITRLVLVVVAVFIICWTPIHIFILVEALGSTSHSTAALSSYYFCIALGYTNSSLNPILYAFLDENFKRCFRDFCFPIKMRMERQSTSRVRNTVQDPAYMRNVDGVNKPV
Chain of Mu-type opioid receptor (Cavia porcellus) (P97266 whole entry): as the sequence (P97266 whole entry) above
Chain of Kappa-type opioid receptor (Cavia porcellus) (P41144 whole entry): as the sequence (P41144 whole entry) above

On to `Oc1cccc2c1O[C@H]1CCC[C@H]3CN(CC4CC4)CC[C@@]231`, for which the ED50 in [1] worked out at 0.025 mg/kg; in assay [2] it was 0.018 mg/kg. Moreover, the Ki in assay [3] stood at 0.57 nM; in assay [4] it was 1.2 nM.

Take `O=C1CC[C@@H]2CN(CC3CC3)CC[C@@]23c2cccc(O)c2O[C@@H]13`: the figures for the ED50 in [5] and in assay [2] were over 5.4 mg/kg and 1 mg/kg, respectively. In addition, the Ki in assay [3] worked out at 19 nM; in assay [4] it was 62 nM.

With `C=CCN1CC[C@]23c4c5ccc(O)c4O[C@H]2C(=O)CC[C@@]3(O)[C@H]1C5` [NALOXONE], the ED50 in assay [5] is over 100 mg/kg; in assay [2], 0.02 mg/kg.

`Oc1cccc2c1O[C@H]1[C@@H](O)CC[C@H]3CN(CC4CC4)CC[C@@]231`: in [6], the Ke came to 14.1 nM. In assay [7], this molecule gave an IC50 of 2.8 nM. Moreover, the ED50 in assay [1] stood at 0.37 mg/kg; in assay [2], 0.55 mg/kg. Further, the Ki in assay [3] stood at 1.4 nM; in [4], 4.9 nM. In assay [8], the Ratio is 8.1.

For the molecule `Oc1cccc2c1O[C@H]1[C@H](O)CC[C@@H]3CN(CC4CC4)CC[C@@]231`, the Max response in assay [9] is 78%. For the same molecule, the figures for the Ke in [10], in assay [11] and in assay [12] were 13.3 nM, 2.3 nM and 0.57 nM, respectively. Further, the ED50 in assay [5] was over 4 mg/kg; in [2], 0.8 mg/kg. Also, the Ki amounted to 3.9 nM in assay [3] and 12 nM in assay [4]. For the same molecule, the results for the Ratio in [13], in assay [14] and in assay [8] were 6.3, 2.3 and 8.5, respectively.

In the case of `O=C1CC[C@H]2CN(CC3CC3)CC[C@@]23c2cccc(O)c2O[C@@H]13`, the ED50 amounted to 0.15 mg/kg in [1] and 0.022 mg/kg in assay [2]. For the same molecule, the results for the Ki in assay [3] and in [4] were 0.25 nM and 1.73 nM, respectively.

For the molecule `CN1CC[C@]23c4cccc(O)c4O[C@H]2C(=O)CC[C@H]3C1`, the ED50 is 0.4 mg/kg in assay [1] and 1.4 mg/kg in [2]. The Ki is 7.8 nM in assay [3] and 186 nM in [4].

As to `COc1cccc2c1O[C@H]1C(=O)CC[C@H]3CN(CC4CC4)CC[C@@]231`, the values for the ED50 in [1] and in assay [2] were 0.93 mg/kg and 0.34 mg/kg, respectively. Besides, the Ki was determined as 76 nM in assay [3] and 1760 nM in assay [4].

Consider `COc1cccc2c1O[C@H]1[C@@H](O)CC[C@H]3CN(CC4CC4)CC[C@@]231`, for which the figures for the ED50 in assay [1] and in [2] were 3 mg/kg and 1.4 mg/kg, respectively. Also, the Ki in [3] is 29 nM; in assay [4], 140 nM.
